Data set [1] relates to Mycobacterium tuberculosis. The data set can be described thus: Antimicrobial activity against Mycobacterium tuberculosis H37Rv ATCC 27294 after 5 days by three-fold serial dilution assay. The class given is functional. The following applies: H37Rv ATCC 27294, 120 h. The gist of the method:
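H37Rv grown in 7H9 broth with 0.05% Tween 80 and 10% ADS. Compounds in 90% DMSO, three-fold serially diluted in duplicate. Early-log culture diluted to OD600 0.02 was added, then incubated at 37 °C for 5 days. Growth read by absorbance. MIC50 (50% growth inhibition) taken from non-linear curve fits. Isoniazid ran as internal control in every assay.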

Data set [2] is described as follows: Oral bioavailability in mouse at 25 mg/kg by LC/MS analysis. The class given is ADME, organism-based. The following applies: in vivo. The gist of the method: (§1)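 Mice dosed p.o. at 25 mg/kg (2.5 mg/mL) or i.v. at 5 mg/kg (1 mg/mL). Vehicles varied: propanediol/solutol in pH 4.6 acetate buffer, or microemulsion/Cremophor-based mixes. Blood taken 0.08–24 h (i.v. first point 0.02 h), three mice per time point. Plasma extracted with acetonitrile:methanol:acetic acid and quantified by LC/MS/MS (LLOQ 1–3 ng/mL). Noncompartmental analysis of mean profiles; F from dose-corrected p.o./i.v. AUC.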

Data set [3] can be described thus: Elimination half life in mouse at 25 mg/kg, po by LC/MS analysis. The class given is ADME, organism-based. Also on record: dose 25 mg/kg, route oral. The following applies: in vivo, read-out: beta t1/2 (converted). The gist of the method:
as §1

Data set [4] is described as follows: Volume of distribution at steady state in mouse at 5 mg/kg, iv by LC/MS analysis. The class given is ADME, organism-based. Also on record: dose 5 mg/kg, route intravenous. The following applies: in vivo, read-out: Vdss. The method in brief: as §1
A short description of data set [5]: Cmax in mouse at 25 mg/kg, po by LC/MS analysis. The class given is ADME, organism-based. Details: dose 25 mg/kg, route oral. The following applies: in vivo. The method in brief: as §1
A short description of data set [6]: AUC (0 to 24 hrs) in mouse at 25 mg/kg, po by LC/MS analysis. The class given is ADME, organism-based. Also on record: time < 24 hr, dose 25 mg/kg, route oral. The following applies: plasma. The gist of the method: as §1
Data set [7] can be described thus: Clearance in mouse at 5 mg/kg, iv by LC/MS analysis. The class given is ADME, organism-based. Also on record: dose 5 mg/kg, route intravenous. The following applies: in vivo. The gist of the method:
as §1

Data set [8] can be described thus: Elimination half life in mouse at 5 mg/kg, iv by LC/MS analysis. The following applies: in vivo, read-out: beta t1/2 (converted). Also on record: dose 5 mg/kg, route intravenous. The class given is ADME, organism-based. The method in brief: as §1
Data set [9] is described as follows: Aqueous solubility of the compound at pH 6.8 after 24 hrs by high-throughput equilibrium solubility assay. The class given is physicochemical. The following applies: buffer. The method in brief: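 Miniaturized shake-flask equilibrium method. DMSO stock removed by centrifugal evaporation, aqueous buffer added, shaken 24 h. Plunger pushed through a filter membrane, shaken a further 30 min, and filtrate quantified by HPLC.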

Data set [10] is described as follows: Intrinsic clearance in mouse liver microsomes by LC/MS/MS analysis. The class given is ADME, Microsome. The following applies: read-out: CLH. The method in brief:
(§2)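 Compound depletion in liver microsomes of the named species, measured by LC/MS/MS. In vitro half-life gave hepatic extraction ratio and predicted metabolic clearance.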

Data set [11] can be described thus: Intrinsic clearance in rat liver microsomes by LC/MS/MS analysis. The class given is ADME. The following applies: read-out: CLH. The method in brief: as §2
(In general: Liver microsomes are vesicles of endoplasmic reticulum, rich in cytochrome P450 enzymes.)

A further data set has as its system THP-1. The data set can be described thus: Cytotoxicity against human THP1 cells. The class given is cell-based.
The nature of data set [12]: Elimination half life in mouse at 5 mg/kg, iv and 75 mg/kg, po by LC/MS analysis. The class given is ADME, organism-based. The following applies: in vivo, read-out: beta t1/2 (converted).
Data set [13] deals with Mycobacterium tuberculosis. The data set can be described thus: Antitubercular activity against Mycobacterium tuberculosis H37Rv infected in Balb/c mouse model assessed as log CFU reduction at 25 mg/kg, po qd administered for 28 days relative to untreated control. The class given is functional. The gist of the method:
(§3)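 Balb/c mice infected intranasally on day 0 with 10^3 H37Rv bacilli. Oral dosing, once daily, 7 days a week for 28 days, began 7 days post-infection at 25 or 75 mg/kg; ethambutol 100 mg/kg served as positive control. Lungs removed aseptically and homogenized. CFU counted by serial dilution plating on 7H11 agar; log lung CFU compared with untreated controls.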

Data set [14] relates to Mycobacterium tuberculosis. The data set can be described thus: Antitubercular activity against Mycobacterium tuberculosis H37Rv infected in Balb/c mouse model assessed as log CFU reduction at 75 mg/kg, po qd administered for 28 days relative to untreated control. The class given is functional. The gist of the method:
as §3

Data set [15] can be described thus: AUC (0 to 24 hrs) in mouse at 5 mg/kg, iv and 75 mg/kg, po by LC/MS analysis. The class given is ADME, organism-based. The following applies: plasma.
Data set [16] can be described thus: Intrinsic clearance in human liver microsomes by LC/MS/MS analysis. The following applies: read-out: CLH. The class given is ADME. The gist of the method: as §2

Values after ≈ are worked out from the molar mass of the structure shown.

As for `Cc1cc(C)c2cc(C(=O)N(C)C3CCCCC3)[nH]c2c1`, the MIC50 (commonly an inhibitory concentration at the 50% level, which refers to growth in some studies and to a panel of isolates in others) in data set [1] is > 20 µM.

For `Cc1cc(C)c2nc(C(=O)N[C@@H]3CCCC[C@@H]3C)[nH]c2c1`, the MIC50 in data set [1] was > 20 µM.

On to `CC1CCC(NC(=O)c2cc3c(Cl)cc(Cl)cc3[nH]2)CC1` (configuration not stated), for which, in data set [2], the bioavailability (usually dose-corrected exposure relative to a reference, in per cent) was 48%. The values for the half-life in [3] and in data set [8] were 4.2 h and 6.89 h, respectively. Moreover, the Vd in data set [4] amounted to 2.2 L/kg. For the same molecule, the concentration in [5] peaked (Cmax) at 7.23 µM. Also, the AUC(0-t) – broadly, exposure summed from dosing to a finite time, without extrapolation to infinity – at 24 h in data set [6] was determined as 30.4 µM·h. For the same molecule, the clearance (as a rule, the volume of plasma or blood freed of the substance per unit of time) in data set [7] was determined as 20.1 mL/min/kg. Moreover, in data set [9], the thermodynamic solubility (commonly solubility found after equilibrating the solid with the medium) at 24 h is < 4 µM. The microsomal CLint in [10] was found to be 37 µL/min/mg. Also, the MIC50 in [1] stood at 0.15 µM (≈ 0.0488 µg/mL).

Consider `Cc1cc(C)c2cc(C(=O)NC3CCCCC3O)[nH]c2c1` (configuration not stated), for which the thermodynamic solubility at 24 h in [9] came out at 56 µM (≈ 16 µg/mL). The molecule further came in with an MIC50 in data set [1] of 8.9 µM (≈ 2.55 µg/mL).

`C[C@H]1CCCC[C@H]1NC(=O)c1cc2c(Cl)cc(Cl)cc2[nH]1`: the thermodynamic solubility at 24 h in data set [9] is < 4 µM. Also, the microsomal CLint in data set [10] amounted to 89 µL/min/mg. In [1], this molecule showed an MIC50 of 0.053 µM (≈ 0.0172 µg/mL).

As to `Cc1cc(C)c2cc(C(=O)NC3CCOCC3)[nH]c2c1`, the thermodynamic solubility at 24 h in data set [9] worked out at 17 µM (≈ 4.63 µg/mL). The MIC50 in data set [1] is > 20 µM.

In data set [9], `CCC(C)NC(=O)c1cc2c(C)cc(C)cc2[nH]1` (configuration not stated) returned a solubility (thermodynamic) at 24 h of 22 µM (≈ 5.38 µg/mL). In addition, the MIC50 in data set [1] turned out to be 9.33 µM (≈ 2.28 µg/mL).

`CC1(C)CCC(NC(=O)c2cc3c(Cl)cc(Cl)cc3[nH]2)CC1` displayed a bioavailability in [2] of 53%. Also, the values for the microsomal CLint in [11], in data set [10] and in data set [16] were 139 µL/min/mg, 13 µL/min/mg and 59 µL/min/mg, respectively. In addition, the half-life in data set [3] was 5.96 h; in data set [12], 8.14 h; in [8], 5.25 h. The Activity in the data set with THP-1 is > 20 µM. In addition, the Vd in data set [4] was determined as 4.11 L/kg. Besides, the Cmax (usually the maximum level reached in the sampled fluid or tissue) in data set [5] is 3.51 µM. This molecule also yielded an AUC(0-t) at 24 h in [6] of 33.9 µM·h. The same molecule yielded a clearance in [7] of 18.1 mL/min/kg. Moreover, the FC in data set [13] is listed as 2.6; in [14], 4.79. Moreover, the thermodynamic solubility at 24 h in data set [9] is < 4 µM. This molecule also came in with an AUC(0-t) in data set [15] of 70.3 µM·h. Besides, the MIC50 in data set [1] is 0.015 µM (≈ 0.00509 µg/mL).

Turning to `Cc1cc(C)c2cc(C(=O)NC3CCCCC3)[nH]c2c1`, the solubility (thermodynamic) at 24 h in [9] is < 4 µM. The MIC50 in data set [1] came to 0.82 µM (≈ 0.222 µg/mL).

Turning to `CC1CCC(NC(=O)c2cc3c(F)cc(F)cc3[nH]2)CC1` (configuration not stated), in [9], the solubility (thermodynamic) at 24 h was < 4 µM. For the same molecule, the microsomal CLint in [10] worked out at 866 µL/min/mg. Also, the MIC50 in [1] is 0.3 µM (≈ 0.0877 µg/mL).

Consider `CC1CCC(NC(=O)c2cc3c(Cl)cc(F)cc3[nH]2)CC1` (configuration not stated), for which the thermodynamic solubility at 24 h in [9] was < 4 µM. Further, the microsomal CLint in data set [10] came to 77 µL/min/mg. In data set [1], this molecule came in with an MIC50 of 0.18 µM (≈ 0.0556 µg/mL).

With `CC1CCC(NC(=O)c2cc3ccc(Cl)cc3[nH]2)CC1` (configuration not stated), in data set [10], the microsomal CLint came out at 433 µL/min/mg. Moreover, the MIC50 in data set [1] was determined as 0.23 µM (≈ 0.0669 µg/mL).

Regarding `C[C@H]1CCCC[C@H]1NC(=O)c1cc2c(F)cc(F)cc2[nH]1`, the solubility (thermodynamic) at 24 h in data set [9] is < 4 µM. Also, in data set [10], the microsomal CLint amounted to 660 µL/min/mg. This molecule showed an MIC50 in [1] of 0.28 µM (≈ 0.0819 µg/mL).

In turn, `Cc1cc(C)c2cc(C(=O)NC(C)C)[nH]c2c1` gave a thermodynamic solubility at 24 h in data set [9] of 20 µM (≈ 4.61 µg/mL). Besides, in data set [1], the MIC50 was > 20 µM.

Take `CC1CCC(NC(=O)c2cc3cccc(Cl)c3[nH]2)CC1` (configuration not stated): in data set [10], the microsomal CLint is 1040 µL/min/mg. In data set [1], this molecule displayed an MIC50 of 1.49 µM (≈ 0.433 µg/mL).

In the case of `CCC(CC)NC(=O)c1cc2c(C)cc(C)cc2[nH]1`, the thermodynamic solubility at 24 h in data set [9] is < 4 µM. This molecule displayed an MIC50 in data set [1] of 4.33 µM (≈ 1.12 µg/mL).

Consider `Cc1cc(C)c2cc(C(=O)NCC(C)C)[nH]c2c1`, for which the MIC50 in [1] is 11.8 µM (≈ 2.9 µg/mL).

`C[C@H]1CC[C@H](NC(=O)c2cc3c(F)cc(F)cc3[nH]2)CC1`: the solubility (thermodynamic) at 24 h in data set [9] is < 4 µM. Besides, the microsomal CLint in [10] is 149 µL/min/mg. Besides, in [1], the MIC50 was 0.16 µM (≈ 0.0468 µg/mL).

As to `Cc1cc(C)c2cc(C(=O)NC3CCCCCC3)[nH]c2c1`, the thermodynamic solubility at 24 h in data set [9] was < 4 µM. This molecule also gave an MIC50 in [1] of 0.1 µM (≈ 0.0284 µg/mL).

In [2], `CC1(C)CCC(NC(=O)c2cc3c(F)cc(F)cc3[nH]2)CC1` registered a bioavailability of 51%. The microsomal CLint in [11] was 87 µL/min/mg; in [10] it was 132 µL/min/mg; in data set [16], 3.4 µL/min/mg. For the same molecule, the values for the half-life in [3] and in data set [8] were 5.18 h and 4.47 h, respectively. Besides, in [4], the Vd came to 2.24 L/kg. In addition, the Cmax in data set [5] worked out at 4.21 µM. For the same molecule, in data set [6], the AUC(0-t) at 24 h came to 35.5 µM·h. This molecule also returned a clearance in data set [7] of 18.7 mL/min/kg. The FC in data set [13] was determined as 2.4; in data set [14], 4.6. Moreover, the solubility (thermodynamic) at 24 h in [9] was < 4 µM. Moreover, the MIC50 in [1] is 0.023 µM (≈ 0.00705 µg/mL).

For the origin of these results see ChEMBL document CHEMBL3085699, “Design, synthesis, and biological evaluation of indole-2-carboxamides: a promising class of antituberculosis agents” (J Med Chem, 2013).
